Assay [1] can be described thus: Her2 expression decrease, cell viability multiplex – SKBR3 breast tumor cells, AlphaScreen, ATP viability, primary screen (AID 461;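 active = Her2 level under about 52% in both replicate screens, with viability over 70% of control, limit read from the data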;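 as to Her2 level: lower value means less Her2 protein in the cells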;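 as to viability: percent of carrier control wells set as 100% viability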). The following applies: SKBR3 Her2 protein level, 18-24 h, measured here: SKBR3 viability, ATP luminescence, at 10 µM. Background: In Alpha technology, singlet oxygen from a donor bead excites a nearby acceptor bead.
Assay [2] deals with Receptor tyrosine-protein kinase erbB-2 (Homo sapiens) (UniProt P04626). The assay is described as above. The conditions noted are these: 18-24 h, at 10 µM, stronger effect = lower value.
Assay [3] can be described thus: reduced viability of SK-BR-3 breast cancer cells – cell-based, 24 h, human, pilot screen (AID 572;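 active = viability at or below 10% of carrier control in both of two separate runs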;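 also: compound exposure lasted between 18 and 24 h rather than exactly 24 h; 100% = carrier-treated control wells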). The conditions noted are these: SK-BR-3 viability, CellTiter-Glo luminescence, at 10 µM, stronger effect = lower value.
A short description of assay [4]: HUVEC growth inhibition – cell-based, human, primary screen (AID 575;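 active = viability at or below 30% in both replicate assays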;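 also: 100% = median of untreated cell wells with 0.1% DMSO on each plate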). The conditions noted are these: HUVEC proliferation, CellTiter-Glo luminescence, 72 h; at 10 µM; stronger effect = lower value. The method, boiled down:
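Test system: HUVEC primary cells. Quantity: 1250 endothelial cells in each well. Dosing: single-point 10 µM, DMSO 0.1% final. Incubation: 72 h treatment at 37 °C. Measured by: CTG luminescence. Control set: DMSO cell controls and MePR drug controls. Plate: collagen-coated 384-well format.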

A short description of assay [5]: H69AR cell proliferation blockers – human, duplicate replicates, primary screen (AID 580;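 active = viability at or under a set limit in both replicates, limit being median viability minus 3 SD, cut at about 48% in these data, passing the limit was not always enough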;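 also: 100% = mean luminescence of untreated wells and 0% = no signal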). The conditions noted are these: H69AR lung tumor cells viability, ATP luminescence, 72 h; at 10 µM; stronger effect = lower value.
The nature of assay [6]: MRP1 drug-resistance reversers in H69AR cells – cell-based, doxorubicin co-treatment, pilot screen (AID 601). The conditions noted are these: CellTiter-Glo, 72 h, at 10 µM; for differential viability (reversal): stronger effect = higher value. A general note: In ATP-based viability assays light output follows the ATP content of the culture.
Assay [7] in a line: yeast transport mutant growth inhibition pilot in 384-well plates, post-Golgi transport modulator project (AID 636; in the data active = inhibition above about 31%). The following applies: absorbance 615 nm, about 18 h, stronger effect = higher value.
The nature of assay [8]: growth suppression of yeast trafficking mutant, preliminary HTS, modulators of trafficking downstream of Golgi apparatus project, 1536-format plate, OD 615 nm (AID 637; in the data active = inhibition above about 30%). The conditions noted are these: yeast transport mutant growth, absorbance 615 nm, 18 h; stronger effect = higher value.
The mark [9] stands for this setting: H69AR cells + 2 uM doxorubicin, measured here: viability with 2 uM doxorubicin, stronger effect = lower value.
[10] abbreviates: H69AR cells, compound alone cytotoxicity.

Experimental findings from PubChem BioAssay are described below.

The source made the active and inactive calls.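 The calls were made as follows, unless noted: active = viability loss from added drug above about 55%, and viability with drug at most 40%, in both replicates (limit read from the data, passing the limit was not always enough); inconclusive = both conditions met in only one replicate; inactive = neither replicate meets both conditions.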

What is called viability is a read-out of living cells in per cent, often relative to untreated cells. One may read the inhibition as the relative decrease from the control value, in per cent.

Receptor tyrosine-protein kinase erbB-2 (Homo sapiens), sequence (P04626 whole entry, looked up): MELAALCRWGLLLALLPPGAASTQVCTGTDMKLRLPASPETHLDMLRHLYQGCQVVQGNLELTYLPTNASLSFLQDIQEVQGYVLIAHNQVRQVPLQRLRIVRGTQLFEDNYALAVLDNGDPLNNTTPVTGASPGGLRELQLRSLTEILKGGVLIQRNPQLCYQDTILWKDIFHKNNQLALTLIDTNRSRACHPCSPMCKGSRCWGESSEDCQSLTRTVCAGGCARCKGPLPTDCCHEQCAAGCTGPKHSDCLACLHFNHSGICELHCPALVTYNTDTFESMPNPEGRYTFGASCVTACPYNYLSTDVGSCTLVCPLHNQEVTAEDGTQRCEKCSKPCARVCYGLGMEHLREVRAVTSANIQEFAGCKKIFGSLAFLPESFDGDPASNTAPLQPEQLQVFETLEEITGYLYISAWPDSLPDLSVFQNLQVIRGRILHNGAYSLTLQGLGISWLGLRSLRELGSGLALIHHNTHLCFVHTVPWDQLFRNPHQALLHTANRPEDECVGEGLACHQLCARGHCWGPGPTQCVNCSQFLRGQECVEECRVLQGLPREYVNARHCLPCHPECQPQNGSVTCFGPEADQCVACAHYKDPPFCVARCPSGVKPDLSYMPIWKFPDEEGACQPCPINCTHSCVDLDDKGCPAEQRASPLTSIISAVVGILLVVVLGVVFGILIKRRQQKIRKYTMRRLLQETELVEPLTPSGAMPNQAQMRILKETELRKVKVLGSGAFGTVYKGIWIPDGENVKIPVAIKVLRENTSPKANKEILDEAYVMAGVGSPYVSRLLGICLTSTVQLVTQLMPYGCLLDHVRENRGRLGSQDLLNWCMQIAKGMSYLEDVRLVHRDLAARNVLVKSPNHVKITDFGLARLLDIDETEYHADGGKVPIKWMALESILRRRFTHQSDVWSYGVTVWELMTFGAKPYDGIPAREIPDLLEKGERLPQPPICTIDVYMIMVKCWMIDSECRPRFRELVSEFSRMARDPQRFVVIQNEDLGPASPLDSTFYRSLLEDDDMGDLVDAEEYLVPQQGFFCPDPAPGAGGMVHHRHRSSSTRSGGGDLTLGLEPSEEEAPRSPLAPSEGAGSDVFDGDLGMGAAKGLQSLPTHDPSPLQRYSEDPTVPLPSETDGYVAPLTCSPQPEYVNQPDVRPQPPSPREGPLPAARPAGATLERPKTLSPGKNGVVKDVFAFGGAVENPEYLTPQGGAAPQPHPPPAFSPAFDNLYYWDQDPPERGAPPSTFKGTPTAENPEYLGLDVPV

With `C[C@H](NC(=O)NCc1cccs1)C(=O)O`, the viability in assay [1] is 104%; in assay [3] it was 104% (inactive); in assay [4], 111% (inactive); in assay [5], 93.6% (inactive); in assay [6] (setting [9]), 93.5%; in assay [6] (setting [10]), 93.6%. Also, the Her2 level in assay [2] is 98.5% (inactive). In addition, in assay [6] (H69AR cells + 2 uM doxorubicin), the differential viability (reversal) is 0.105% (inactive). The inhibition in assay [7] is -3.87% (inactive); in assay [8], -4.43% (inactive).

Consider `C=COC(=O)CSc1snc(SCC(=O)OC)c1C#N`, for which the viability in assay [1] is 85.5%; in assay [3], 85.5% (inactive); in assay [4], 66.2% (inactive); in assay [5], 98.9% (inactive); in assay [6] (setting [9]) it was 95.9%; in assay [6] (setting [10]), 98.9%. Further, the Her2 level in assay [2] is 92.5% (inactive). The differential viability (reversal) in assay [6] (H69AR cells + 2 uM doxorubicin) was 3.02% (inactive). The inhibition is -5.89% (inactive) in assay [7] and 6.98% (inactive) in assay [8].

In the case of `COc1ccc(Br)cc1S(=O)(=O)N1CC(C)OC(C)C1` (stereo not given), the viability in assay [1] was 90.5%; in assay [3], 90.5% (inactive); in assay [4], 95.6% (inactive); in assay [5], 91.3% (inactive); in assay [6] (setting [9]), 96.2%; in assay [6] (setting [10]), 91.3%. In assay [2], the Her2 level was 100% (inactive). Moreover, the differential viability (reversal) in assay [6] (H69AR cells + 2 uM doxorubicin) is -4.83% (inactive). In addition, the inhibition in assay [7] was 1.73% (inactive); in assay [8] it was -6.35% (inactive).

In the case of `O=c1c2cc(N3CCOCC3)ccc2[nH]c(=S)n1CCCN1CCCC1`, the viability in assay [1] was 89%; in assay [3], 89% (inactive); in assay [4], 86% (inactive); in assay [5], 100% (inactive); in assay [6] (setting [9]), 85.4%; in assay [6] (setting [10]), 100%. In addition, in assay [2], the Her2 level was 78% (inactive). Also, the differential viability (reversal) in assay [6] (H69AR cells + 2 uM doxorubicin) was 14.6% (inactive). Besides, the inhibition was -5.41% (inactive) in assay [7] and 6.89% (inactive) in assay [8].

Take `Nc1nc(CSCc2ccccc2)nc(N2CCOCC2)n1`: the viability was 99.5% in assay [1]; 99.5% (inactive) in assay [3]; 109% (inactive) in assay [4]; 95% (inactive) in assay [5]; 89.2% in assay [6] (setting [9]); 95% in assay [6] (setting [10]). Also, in assay [2], the Her2 level was 93.5% (inactive). For the same compound, in assay [6] (H69AR cells + 2 uM doxorubicin), the differential viability (reversal) is 5.8% (inactive). Also, the inhibition in assay [7] is -5.27% (inactive); in assay [8], -8.67% (inactive).

For `Cn1c(=O)[nH]c(=O)c2c1nc(N1CCNCC1)n2CCOc1ccccc1`, the viability in assay [1] is 79.5%; in assay [3], 79.5% (inactive); in assay [4], 81.1% (inactive); in assay [5], 82% (inactive); in assay [6] (setting [9]) it was 90.6%; in assay [6] (setting [10]), 82%. The Her2 level in assay [2] was 108% (inactive). Moreover, the differential viability (reversal) in assay [6] (H69AR cells + 2 uM doxorubicin) was -8.6% (inactive). The values for the inhibition in assay [7] and in assay [8] were 4.32% (inactive) and 10.8% (inactive), respectively.

Take `Cc1ccc(-c2csc3ncn(-n4c(C)ccc4C)c(=O)c23)o1`: the viability in assay [1] is 96%; in assay [3] it was 96% (inactive); in assay [4] it was 88.7% (inactive); in assay [5], 91.3% (inactive); in assay [6] (setting [9]), 81%; in assay [6] (setting [10]), 91.3%. In assay [2], the Her2 level is 114% (inactive). The differential viability (reversal) in assay [6] (H69AR cells + 2 uM doxorubicin) was 10.3% (inactive). The inhibition was -5.27% (inactive) in assay [7] and -5.57% (inactive) in assay [8].

With `O=c1[nH]c(NCc2ccco2)nnc1Cc1ccccc1Cl`, the viability in assay [1] was 96.5%; in assay [3] it was 96.5% (inactive); in assay [4], 41.2% (inactive); in assay [5], 13.3% (active); in assay [6] (setting [9]) it was 57.8%; in assay [6] (setting [10]), 13.3%. Also, in assay [2], the Her2 level was 84% (inactive). For the same compound, the differential viability (reversal) in assay [6] (H69AR cells + 2 uM doxorubicin) is -44.5% (inactive). In addition, the results for the inhibition in assay [7] and in assay [8] were -7.67% (inactive) and 4.92% (inactive), respectively.

Regarding `CC(NC(=O)C1CCCN(S(=O)(=O)c2cccs2)C1)c1ccccc1` (stereo not given), the viability is 95% in assay [1]; 95% (inactive) in assay [3]; 104% (inactive) in assay [4]; 89.7% (inactive) in assay [5]; 88.2% in assay [6] (setting [9]); 89.7% in assay [6] (setting [10]). Further, the Her2 level in assay [2] was 80.5% (inactive). Further, the differential viability (reversal) in assay [6] (H69AR cells + 2 uM doxorubicin) was 1.41% (inactive). The inhibition in assay [7] was 1.03% (inactive); in assay [8], 1.17% (inactive).

With `Cc1cc(C)n(-c2nnc(C)n2/N=C/c2ccco2)n1`, the viability in assay [1] was 108%; in assay [3], 108% (inactive); in assay [4] it was 93.1% (inactive); in assay [5], 96.1% (inactive); in assay [6] (setting [9]) it was 91%; in assay [6] (setting [10]) it was 96.1%. For the same compound, the Her2 level in assay [2] is 91% (inactive). Besides, the differential viability (reversal) in assay [6] (H69AR cells + 2 uM doxorubicin) was 5.14% (inactive). The inhibition in assay [7] is -6.27% (inactive); in assay [8] it was -2.3% (inactive).

`CCC(C)(C)n1nnnc1C(c1cc2cc(OC)ccc2[nH]c1=O)N1CCc2ccccc21` (stereo not given): the viability in assay [1] is 97%; in assay [3], 97% (inactive); in assay [4], 67% (inactive); in assay [5], 68% (inactive); in assay [6] (setting [9]), 68.1%; in assay [6] (setting [10]) it was 68%. Also, the Her2 level in assay [2] was 78% (inactive). The differential viability (reversal) in assay [6] (H69AR cells + 2 uM doxorubicin) is -0.155% (inactive). Besides, the results for the inhibition in assay [7] and in assay [8] were -3.6% (inactive) and -4.59% (inactive), respectively.

Regarding `CN(C)S(=O)(=O)c1ccc2c(c1)C(CC(=O)O)OC2=O` (stereo not given), the viability in assay [1] was 94%; in assay [3], 94% (inactive); in assay [4], 111% (inactive); in assay [5], 96.1% (inactive); in assay [6] (setting [9]) it was 96.9%; in assay [6] (setting [10]), 96.1%. In assay [2], the Her2 level is 96.5% (inactive). In addition, in assay [6] (H69AR cells + 2 uM doxorubicin), the differential viability (reversal) is -0.855% (inactive). Besides, the results for the inhibition in assay [7] and in assay [8] were -1.6% (inactive) and 17.1% (inactive), respectively.

Take `COC(=O)c1ccc(CSc2nc3c(cnn3-c3ccc(C)c(C)c3)c(=O)[nH]2)o1`: the viability in assay [1] was 90%; in assay [3], 90% (inactive); in assay [4], 18.9% (active); in assay [5] it was 88.4% (inactive); in assay [6] (setting [9]), 77.8%; in assay [6] (setting [10]), 88.4%. In addition, the Her2 level in assay [2] was 91.5% (inactive). Also, in assay [6] (H69AR cells + 2 uM doxorubicin), the differential viability (reversal) was 10.6% (inactive). The figures for the inhibition in assay [7] and in assay [8] were -3.6% (inactive) and -1.64% (inactive), respectively.

In the case of `NC1=NC(c2ccc(Cl)cc2)n2c(nc3ccccc32)N1` (stereo not given), the viability in assay [1] was 96%; in assay [3], 96% (inactive); in assay [4], 84.9% (inactive); in assay [5] it was 78.4% (inactive); in assay [6] (setting [9]), 89.3%; in assay [6] (setting [10]), 78.4%. Also, the Her2 level in assay [2] was 86% (inactive). In addition, the differential viability (reversal) in assay [6] (H69AR cells + 2 uM doxorubicin) was -10.8% (inactive). Also, the values for the inhibition in assay [7] and in assay [8] were -5.13% (inactive) and -0.73% (inactive), respectively.

As for `Cc1cc2cc(CN(CCCN3CCOCC3)C(=O)NC3CCCCC3)c(=O)[nH]c2cc1C`, the viability is 73.5% in assay [1]; 73.5% (inactive) in assay [3]; 70.2% (inactive) in assay [4]; 82.8% (inactive) in assay [5]; 76.5% in assay [6] (setting [9]); 82.8% in assay [6] (setting [10]). The Her2 level in assay [2] is 83% (inactive). Also, the differential viability (reversal) in assay [6] (H69AR cells + 2 uM doxorubicin) was 6.29% (inactive). Besides, the inhibition is -5.07% (inactive) in assay [7] and -2.26% (inactive) in assay [8].
